Data on six compounds can be found in BindingDB's records for doi:10.1021/jm990004i (Imperial College, 1999).

The target of the experiment is T1, Carboxypeptidase G2 (Pseudomonas aeruginosa (strain ATCC 15692 / DSM 22644 / CIP 104116 / JCM 14847 / LMG 12228 / 1C / PRS 101 / PAO1), UniProt Q9I056).
T1 sequence (Q9I056 whole entry): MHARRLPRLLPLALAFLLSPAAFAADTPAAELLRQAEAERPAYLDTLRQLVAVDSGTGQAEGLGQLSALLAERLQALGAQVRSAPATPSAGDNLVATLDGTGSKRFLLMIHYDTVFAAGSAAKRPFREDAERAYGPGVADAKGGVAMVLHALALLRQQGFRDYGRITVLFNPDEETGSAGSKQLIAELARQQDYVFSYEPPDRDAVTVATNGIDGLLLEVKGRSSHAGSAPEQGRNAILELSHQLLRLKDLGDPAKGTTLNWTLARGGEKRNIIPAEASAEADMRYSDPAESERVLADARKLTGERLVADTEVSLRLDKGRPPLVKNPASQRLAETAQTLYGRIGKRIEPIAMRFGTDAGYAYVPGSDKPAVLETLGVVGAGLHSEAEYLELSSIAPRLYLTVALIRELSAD
Briefly: Inhibitory activity against bacterial carboxypeptidase G2 by Dixon plot assay. In outline: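 Bacterial CPG2 (10 μL stock, 0.1 U) started with 990 μL methotrexate solutions at several concentrations plus inhibitor 0–3.0 μM, in 0.1 M Tris-HCl pH 7.3 with 0.1 mM ZnCl2, 37 °C. Initial rate of absorbance decrease at 320 nm (methotrexate ε 8300). Apparent Ki read from Dixon plot of 1/V against inhibitor concentration.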
Compound `O=C(O)CCC(NC(=O)Sc1cc[n+]([O-])cc1)C(=O)O` (stereo unspecified) [2-(1-Oxy-pyridin-4-ylsulfanylcarbonylamino)-pentanedioic acid] came in with a Ki of 165000 nM.

On to `Nc1cccc(SC(=O)NC(CCC(=O)O)C(=O)O)c1` (stereo unspecified) [2-(3-Amino-phenylsulfanylcarbonylamino)-pentanedioic acid], for which the affinity corresponds to a Ki of 2500 nM. Compound `COc1cccc(SC(=O)NC(CCC(=O)O)C(=O)O)c1` (stereo unspecified) [2-(3-Methoxy-phenylsulfanylcarbonylamino)-pentanedioic acid] registered a Ki of 1070 nM. The figure for `Nc1ccc(SC(=O)NC(CCC(=O)O)C(=O)O)cc1` (stereo unspecified) [2-(4-Amino-phenylsulfanylcarbonylamino)-pentanedioic acid] is 5800 nM; for `Cc1ccc(SC(=O)NC(CCC(=O)O)C(=O)O)cc1` (stereo unspecified) [2-p-Tolylsulfanylcarbonylamino-pentanedioic acid] it is 1050 nM. Regarding `COc1ccc(SC(=O)N[C@H](CCC(=O)O)C(=O)O)cc1` [(R)-2-(4-Methoxy-phenylsulfanylcarbonylamino)-pentanedioic acid], the affinity, expressed as Ki, was 300 nM.

In general, Ki refers to a measure of affinity in units of concentration, obtained from inhibition or displacement.
